Here are results for 28 compounds from ChEMBL document CHEMBL1124244, “Design and synthesis of a series of combined vasodilator/beta-adrenoceptor antagonists based on 6-arylpyridazinones” (1988).

Bounds are passed on as bounds.

The ED50 is the dose at which the effect has come halfway, by size or by number of responders. By Inhibition is commonly meant the percentage by which the read-out fell short of the control.

Assay [1] addresses Beta-1 adrenergic receptor (Homo sapiens) (UniProt P08588). The following applies: Felis catus.
For assay [2], the system named is Rattus norvegicus. The assay can be described thus: Dose required to produce a 50% increase in blood flow to the autoperfused hindquarters of the anesthetized rat. The format is functional. An outline of the steps:
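Anesthetized normotensive rats with autoperfused hindquarters. Intravenous bolus doses. ED50 (μmol kg⁻¹) is dose giving 50% increase in hindquarter blood flow, read from a dose-response curve. At least three animals at a minimum of three doses; 95% confidence intervals by Fieller's theorem.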

In assay [3] the test system is Rattus norvegicus. The assay can be described thus: Dose required to produce a fall in blood pressure of 40 mmHg in the anesthetized rat. The assay is classed as functional. Put shortly:
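Anesthetized normotensive rats dosed by intravenous injection. ED40 (μmol kg⁻¹) is dose lowering blood pressure by 40 mmHg, taken from a dose-response curve. At least three animals, minimum three doses; 95% confidence intervals via Fieller's theorem.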

The target of assay [4] is Adrenergic receptor beta (Homo sapiens) (UniProt P08588+P07550+P13945). The assay can be described thus: Intrinsic Sympathomimetic Activity (ISA) determined from the ratio of the maximal compound and isoprenaline induced tachycardia in anesthetized ganglion blocked cats following intravenous administration. The format is functional, organism-based. The following applies: Felis catus; target entry is the homologue from another species. An outline of the steps: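 Ganglion-blocked (pempidine 5 mg kg⁻¹ iv) anesthetized cats at 37 °C; heart rate from blood pressure pulse. Full isoprenaline dose-response (0.01–10 μg kg⁻¹) obtained first. Cannula washed with saline, then cumulative iv dose-response to compound in 50% PEG 400, raised until maximal heart-rate increase. ISA is the ratio of maximal compound-induced to isoprenaline-induced tachycardia.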

Assay [5] has as its target Beta-1 adrenergic receptor (Homo sapiens) (UniProt P08588). The assay can be described thus: Beta-1 adrenergic receptor antagonsim of compound expressed as inhibition of isoprenaline-induced tachycardia in the ganglion-blocked anesthetized cat. The assay is classed as functional. The following applies: Felis catus. An outline of the steps:
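Ganglion-blocked anesthetized cats (pempidine 5 mg kg⁻¹ iv, left to stabilize; rectal temperature held at 37 °C; heart rate from blood pressure pulse). Compounds given iv via cephalic vein. ID50 is dose for 50% inhibition of standard isoprenaline-induced tachycardia. Percent inhibition logit-transformed; ≥3 animals, ≥3 doses; 95% confidence limits by Fieller's theorem.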

Assay [6] concerns Felis catus. The assay can be described thus: Intrinsic Sympathomimetic Activity(ISA) determined from the ratio of the maximal compound and isoprenaline induced tachycardia in anesthetized ganglion blocked cats following intravenous administration. The format is functional. Put shortly:
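Anaesthetised cats; cephalic vein cannulated; rectal temperature held at 37 °C. Ganglion block with pempidine 5 mg kg⁻¹ iv, then waited for BP and heart rate to stabilise. Heart rate taken from the BP pulse. Isoprenaline tachycardia curve run at 0.01–10 μg kg⁻¹ iv, then a cumulative compound curve in 50% PEG 400, raised to maximal tachycardia. ISA = maximal compound/isoprenaline tachycardia ratio.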

For assay [7], the system named is Felis catus. The assay can be described thus: Beta-1-adrenoceptor antagonsim of compound expressed as inhibition of isoprenaline-induced tachycardia in the ganglion-blocked anesthetized cat at 10 uM/Kg dose. The format is functional.

Sequence of Beta-1 adrenergic receptor (Homo sapiens) (P08588 whole entry, looked up, the tested form may be a part): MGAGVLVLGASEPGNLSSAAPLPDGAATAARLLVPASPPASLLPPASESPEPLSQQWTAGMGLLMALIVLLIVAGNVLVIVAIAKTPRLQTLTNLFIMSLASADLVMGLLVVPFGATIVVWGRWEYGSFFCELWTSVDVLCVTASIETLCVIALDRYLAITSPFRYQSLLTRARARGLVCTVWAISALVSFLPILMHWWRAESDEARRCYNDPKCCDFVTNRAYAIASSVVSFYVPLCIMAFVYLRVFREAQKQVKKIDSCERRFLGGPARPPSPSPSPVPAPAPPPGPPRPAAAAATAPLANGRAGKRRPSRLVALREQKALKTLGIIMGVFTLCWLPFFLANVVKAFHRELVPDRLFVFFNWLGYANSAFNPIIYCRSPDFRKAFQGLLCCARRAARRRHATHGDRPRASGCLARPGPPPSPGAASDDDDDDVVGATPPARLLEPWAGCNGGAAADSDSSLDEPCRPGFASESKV

`N#Cc1ccccc1OCC(O)CNCCC(=O)Nc1ccc(C2=NNC(=O)CC2)cc1` (stereo unspecified) gave an ID50 in assay [1] greater than 1 µmol/kg. This compound also showed an ED50 in assay [2] of 1.7 µmol/kg. The ED40 in assay [3] was 3.5 µM/kg.

For `C=CCOc1ccccc1OCC(O)CNC(C)C` (stereo unspecified), the ISA in assay [4] stood at 0.2. This compound had an ID50 in assay [1] of 0.04 µmol/kg.

Regarding `Cc1ccccc1OCC(O)CNCCC(=O)Nc1ccc(C2=NNC(=O)CC2)cc1` (stereo unspecified), the ISA in assay [4] is 0.14. For the same compound, the ID50 in assay [1] amounted to 1.4 µmol/kg. Besides, in assay [2], the ED50 was found to be 6 µmol/kg. In assay [3], this compound yielded an ED40 of 9.4 µM/kg.

Consider `Cc1ccccc1OCC(O)CNCC(=O)Nc1ccc(C2=NNC(=O)CC2)cc1` (stereo unspecified), for which the ISA in assay [4] came to 0.55. In assay [5], the ID50 is 9 µmol/kg. In assay [2], this compound had a 50% effective dose (ED50) of 2 µmol/kg. The compound also returned an ED40 in assay [3] of 6 µM/kg.

For the compound `COc1ccccc1OCC(O)CNCC(=O)Nc1ccc(C2=NNC(=O)CC2C)cc1` (stereo unspecified), the ISA in assay [4] amounted to 0.37. Further, the ID50 in assay [1] was 2.6 µmol/kg. In assay [2], this compound showed an ED50 of 3 µmol/kg. In assay [3], this compound had an ED40 of less than 4 µM/kg.

For `CC1CC(=O)NN=C1c1ccc(NC(=O)CCNCC(O)COc2ccccc2S(C)(=O)=O)cc1.Cl` (stereo unspecified), the ISA in assay [4] is less than 0.3. In assay [1], this compound came in with an ID50 of 4 µmol/kg. The same compound came in with an ED50 in assay [2] of 2.4 µmol/kg. In addition, the ED40 in assay [3] is 3.9 µM/kg.

Regarding `CC1CC(=O)NN=C1c1ccc(NC(=O)CCNCC(O)COc2cccc3[nH]ccc23)cc1.Cl` (stereo unspecified), in assay [4], the ISA amounted to 0.46. Also, the ID50 in assay [1] stood at 0.09 µmol/kg. In assay [2], the ED50 stood at 4.4 µmol/kg. The compound also came in with an ED40 in assay [3] of 2.9 µM/kg.

For `CC(C)(C)NCC(O)COc1ccccc1-c1ccc(NN)nn1` (stereo unspecified) [PRIZIDILOL], in assay [4], the ISA is 0.2. Moreover, the ID50 in assay [1] turned out to be 0.06 µmol/kg. Moreover, the ED50 in assay [2] came out at 10 µmol/kg. The same compound displayed an ED40 in assay [3] of 14 µM/kg.

In assay [2], `CC(=O)Nc1ccc(C2=NNC(=O)CC2)cc1` gave an ED50 of 4 µmol/kg. In addition, the ED40 in assay [3] worked out at 1 µM/kg.

`Cc1ccccc1OCC(O)CNCC(=O)Nc1ccc(C2=NNC(=O)CC2C)cc1` (stereo unspecified) came in with an ID50 in assay [1] greater than 5 µmol/kg. For the same compound, the ED50 in assay [2] amounted to 2.7 µmol/kg. In assay [3], this compound showed an ED40 of less than 2 µM/kg.

The compound `NNc1nncc2ccccc12` [HYDRALAZINE] returned an ED50 in assay [2] of 0.6 µmol/kg. In assay [3], this compound returned an ED40 of 1 µM/kg.

Turning to `Cc1cccc(OCC(O)CNCCC(=O)Nc2ccc(C3=NNC(=O)CC3C)cc2)c1C` (stereo unspecified), in assay [4], the ISA was determined as 0.14. This compound yielded an ID50 in assay [1] of 0.6 µmol/kg. For the same compound, in assay [2], it took a dose of 2.4 µmol/kg to reach the 50% effect level (ED50). Moreover, in assay [3], the ED40 turned out to be 2.5 µM/kg.

Turning to `Cc1ccccc1OCC(O)CNCCC(=O)Nc1ccc(C2=NNC(=O)CC2C)cc1` (stereo unspecified), in assay [4], the ISA worked out at 0.59. Moreover, it took a dose of 2 µmol/kg to reach the 50% effect level in assay [2] (ED50). Also, the ED40 in assay [3] is 0.5 µM/kg.

Take `Br.CC1CC(=O)NN=C1c1ccc(NC(=O)CCNCC(O)COc2ccccc2)cc1` (stereo unspecified): the ISA in assay [4] worked out at 0.86. The ED50 in assay [2] was 1.5 µmol/kg. This compound yielded an ED40 in assay [3] of 0.6 µM/kg.

In the case of `CC1CC(=O)NN=C1c1ccc(NC(=O)CCN)cc1` (stereo unspecified), in assay [2], the ED50 worked out at 0.2 µmol/kg. The compound also yielded an ED40 in assay [3] of 0.2 µM/kg.

On to `N#Cc1ccccc1OCC(O)CNCC(=O)Nc1ccc(C2=NNC(=O)CC2)cc1` (stereo unspecified), for which the ISA in assay [4] is 0.55. Also, in assay [2], it took a dose of 14 µmol/kg to reach the 50% effect level (ED50). In assay [3], the ED40 was 30 µM/kg.

In assay [2], `Nc1ccc(-c2ccc(O)nn2)cc1` came in with an ED50 of 20 µmol/kg. Moreover, the ED40 in assay [3] amounted to 1 µM/kg.

With `CC1CC(=O)NN=C1c1ccc(NC(=O)CCNCC(O)COc2ccc(CCOCC3CC3)cc2)cc1` (stereo unspecified), the ISA in assay [4] stood at 0.05. Also, the ID50 in assay [1] came to 1 µmol/kg. Moreover, the ED50 in assay [2] was determined as 1.6 µmol/kg. In assay [3], this compound had an ED40 of 2.4 µM/kg.

For the compound `CC1CC(=O)NN=C1c1ccc(NC(=O)CNCC(O)COc2ccccc2C#N)cc1` (stereo unspecified), the ISA in assay [4] stood at 0.53. This compound yielded an ID50 in assay [1] greater than 8 µmol/kg. Besides, the 50% effect level in assay [2] (ED50) was put at a dose of 0.9 µmol/kg. Moreover, in assay [3], the ED40 came out at 2 µM/kg.

Take `CC1CC(=O)NN=C1c1ccc(NC(=O)CCNCC(O)COc2ccccc2N2CCOCC2)cc1` (stereo unspecified): the ISA in assay [4] turned out to be 0.24. Besides, the ID50 in assay [1] is 0.5 µmol/kg. The ED50 in assay [2] is 1.8 µmol/kg. The same compound gave an ED40 in assay [3] of 3.6 µM/kg.

As to `COc1ccccc1OCC(O)CNCCC(=O)Nc1ccc(C2=NNC(=O)CC2C)cc1` (stereo unspecified), the ISA in assay [4] was 0.48. In assay [1], this compound displayed an ID50 of 0.7 µmol/kg. This compound displayed an ED50 in assay [2] of 3 µmol/kg. The same compound registered an ED40 in assay [3] of 2 µM/kg.

`CC1CC(=O)NN=C1c1ccc(NC(=O)CCNCC(O)COc2ccccc2C#N)cc1` (stereo unspecified): the ISA in assay [4] is 0.63. For the same compound, in assay [2], the ED50 amounted to 2.3 µmol/kg. In assay [3], the ED40 stood at 1 µM/kg.

In the case of `CC(=O)Nc1ccc(C2=NNC(=O)CC2C)cc1` (stereo unspecified), the ED50 in assay [2] was 0.1 µmol/kg. In addition, the ED40 in assay [3] stood at 0.18 µM/kg.

As to `CC(C)NCC(O)COc1cccc2[nH]ccc12` (stereo unspecified) [PINDOLOL], in assay [6], the ISA amounted to 0.7.

Turning to `COc1ccccc1OCC(O)CNCC(=O)Nc1ccc(C2=NNC(=O)CC2)cc1` (stereo unspecified), the ISA in assay [4] was found to be 0.42. The ID50 in assay [1] was found to be 10 µmol/kg. The same compound showed an ED50 in assay [2] of 4.6 µmol/kg. In assay [3], the ED40 was 11.5 µM/kg.

Turning to `COc1ccccc1OCC(O)CNCCC(=O)Nc1ccc(C2=NNC(=O)CC2)cc1` (stereo unspecified), the ISA in assay [4] came out at 0.6. In assay [1], the ID50 worked out at 0.7 µmol/kg. Further, the ED50 in assay [2] came to 4.3 µmol/kg. Besides, in assay [3], the ED40 worked out at 11 µM/kg.

Turning to `COCCc1ccc(OCC(O)CNCCC(=O)Nc2ccc(C3=NNC(=O)CC3C)cc2)cc1` (stereo unspecified), in assay [4], the ISA was found to be 0.04. Further, the ID50 in assay [1] came to 2 µmol/kg. This compound returned an ED50 in assay [2] of 6 µmol/kg. Further, the ED40 in assay [3] amounted to 3 µM/kg.

Regarding `O=C1CCC(c2ccc(NC(=O)CNCC(O)COc3cccc4ccccc34)cc2)=NN1` (stereo unspecified), the ISA in assay [4] was found to be 0.1. The compound further showed an ED50 in assay [2] of 1.4 µmol/kg. This compound also came in with an Inhibition in assay [7] of 30%. The same compound had an ED40 in assay [3] of 28 µM/kg.
